{"data": "Assay results pooled from the literature", "note": "Lines come from different studies, so protocols differ."}
{"Compound": "C1CCNCC1", "tested on": "Cryptosporidium parvum", "assay": "parasite growth, imaging", "system": "HCT-8", "conditions": "1 mM, 24 h, intracellular", "endpoint": "activity vs control", "value": "104%"}
{"Compound": "O=C(Nc1cccc(-c2cc(C(=O)O)no2)c1)Nc1ccc(Cl)c(Cl)c1", "tested on": "Klebsiella pneumoniae", "assay": "microbial growth, broth dilution", "system": "BAA1705", "endpoint": "MIC", "value": "> 64 µg/mL"}
{"Compound": "O=C(N/N=C1\\C(=O)N(Cc2ccc(Cl)cc2)c2ccccc21)c1cc2ccccc2[nH]1", "tested on": "HT-29", "assay": "cell growth or viability", "conditions": "30 µM", "endpoint": "inhibition", "value": "93.7%"}
{"Compound": "CCC1(c2ccc(N)cc2)CCC(=O)NC1=O (stereo not drawn)", "tested on": "A2780", "assay": "cell growth or viability, CCK-8", "conditions": "48 h", "endpoint": "IC50", "value": "> 50 µM"}
{"Compound": "COC(=O)c1cc(-c2cccc(NC(=O)Nc3ccc(C(F)(F)F)cc3)c2)on1", "tested on": "Klebsiella pneumoniae", "assay": "microbial growth, broth dilution", "system": "BAA1705", "endpoint": "MIC", "value": "> 64 µg/mL"}
{"Compound": "O=C(N/N=C1\\C(=O)N(Cc2ccccc2)c2ccc(Br)cc21)c1cc2ccccc2[nH]1", "tested on": "HT-29", "assay": "cell growth or viability", "conditions": "30 µM", "endpoint": "inhibition", "value": "94.7%"}
{"Compound": "COc1c2c(cc3c1OCO3)[C@]13C=C[C@H](OC)C[C@@H]1[N@](C2)C[C@H]3OC(=O)c1ccc2ccccc2c1", "tested on": "A2780", "assay": "cell growth or viability, WST-1", "endpoint": "IC50", "value": "> 10 µM"}
{"Compound": "Cc1c(NN=C(C#N)C2=NC(=O)CS2)c(=O)n(-c2ccccc2)n1C", "tested on": "Klebsiella pneumoniae", "assay": "microbial growth, well diffusion", "conditions": "100000 µg/mL", "endpoint": "inhibition zone", "value": "25 mm"}
{"Compound": "CC(C)CCCCCCCCCCCCCCc1cc(O)cc(O)c1", "tested on": "Streptococcus pneumoniae", "assay": "microbial growth", "endpoint": "IC50", "value": "46.3 µM"}
{"Compound": "N#Cc1ccc(CN2C(=O)/C(=N\\NC(=O)c3cc4ccccc4[nH]3)c3ccccc32)cc1", "tested on": "HT-29", "assay": "cell growth or viability", "endpoint": "IC50", "value": "8.11 µM"}
{"Compound": "CCOC(=O)c1nnn(-c2cccc(NC(=O)Nc3ccc(Cl)c(Cl)c3)c2)c1C", "tested on": "Klebsiella pneumoniae", "assay": "microbial growth, broth dilution", "system": "BAA1705", "endpoint": "MIC", "value": "> 64 µg/mL"}
{"Compound": "CCCCCCCCCCCCCCCCCCCCc1cc(O)cc(O)c1", "tested on": "Streptococcus pneumoniae", "assay": "microbial growth", "endpoint": "IC50", "value": "> 200 µM"}
{"Compound": "N#CCc1c[nH]c2ccccc12", "tested on": "Cryptosporidium parvum", "assay": "parasite growth", "system": "HCT-8", "conditions": "24 h, intracellular", "endpoint": "EC50", "value": "546 µM"}
{"Compound": "COc1c2ccoc2cc2oc(=O)ccc12", "tested on": "RD", "assay": "cell growth or viability, WST-1", "conditions": "48 h", "endpoint": "IC50", "value": "31.8 µM"}
{"Compound": "CCC(CCCCCCCCCCc1cc(O)cc(O)c1)C(C)C (stereo not drawn)", "tested on": "Klebsiella pneumoniae", "assay": "microbial growth", "system": "ATCC29665", "endpoint": "IC50", "value": "> 200 µM"}
{"Compound": "COC(=O)c1cc(-c2cccc(NC(=S)Nc3ccccc3Cl)c2)on1", "tested on": "Klebsiella pneumoniae", "assay": "microbial growth, broth dilution", "system": "BAA1705", "endpoint": "MIC", "value": "> 64 µg/mL"}
{"Compound": "CO[C@H]1/C=C/O[C@@]2(C)Oc3c(C)c(O)c4c(O)c(c(/C=N/N5CCN(C)CC5)c(O)c4c3C2=O)NC(=O)/C(C)=C\\C=C\\[C@H](C)[C@H](O)[C@@H](C)[C@@H](O)[C@@H](C)[C@H](OC(C)=O)[C@@H]1C", "tested on": "Mycobacterium tuberculosis variant bovis BCG", "assay": "microbial growth", "system": "BCG", "conditions": "7 days", "endpoint": "MIC", "value": "0.1 µg/mL"}
{"Compound": "CC(C)CCCCCCCCCCCCc1cc(O)cc(O)c1", "tested on": "Streptococcus pneumoniae", "assay": "microbial growth", "endpoint": "IC50", "value": "77.3 µM"}
{"Compound": "O=C(N/N=C1\\C(=O)N(Cc2ccccc2)c2ccc(Cl)cc21)c1cc2ccccc2[nH]1", "tested on": "HT-29", "assay": "cell growth or viability", "conditions": "30 µM", "endpoint": "inhibition", "value": "94.3%"}
{"Compound": "COC(=O)c1cc(-c2cccc(NC(=O)Nc3c(C)cccc3C)c2)on1", "tested on": "Klebsiella pneumoniae", "assay": "microbial growth, broth dilution", "system": "BAA1705", "endpoint": "MIC", "value": "> 64 µg/mL"}
{"Compound": "Cc1ccc(CN2C(=O)/C(=N\\NC(=O)c3cc4ccccc4[nH]3)c3ccccc32)cc1", "tested on": "HT-29", "assay": "cell growth or viability", "conditions": "30 µM", "endpoint": "inhibition", "value": "91.1%"}
{"Compound": "COC(=O)c1cc(-c2cccc(NC(=O)Nc3ccc(Cl)c(C(F)(F)F)c3)c2)on1", "tested on": "Klebsiella pneumoniae", "assay": "microbial growth, broth dilution", "system": "BAA1705", "endpoint": "MIC", "value": "> 64 µg/mL"}
{"Compound": "O=C(N/N=C1\\C(=O)N(Cc2ccccc2)c2ccccc21)c1cc2ccccc2[nH]1", "tested on": "HT-29", "assay": "cell growth or viability", "endpoint": "IC50", "value": "6.19 µM"}
{"Compound": "C[C@H]1COc2c(N3CCN(C)CC3)c(F)cc3c(=O)c(C(=O)O)cn1c23", "tested on": "Klebsiella pneumoniae", "assay": "microbial growth, broth dilution", "system": "BAA1705", "endpoint": "MIC", "value": "64 µg/mL"}
